Inhibition in vivo and Activity data for six molecules are collected here from ChEMBL document CHEMBL3272012, “5-(Tetradecyloxy)-2-furancarboxylic acid and related hypolipidemic fatty acid-like alkyloxyarylcarboxylic acids” (J Med Chem, 1977).

Data set [1] concerns Rattus norvegicus. Description: Hypolipidemic activity in Wistar rat assessed as reduction in plasma triglyceride level at 415 umol/kg/day administered through diet for 4 days. The format is functional. Particulars: 96 h. The method, boiled down: (§1)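 Young male Wistar rats (initial weight 170-190 g), groups of six, fed compound mixed into Purina Lab Chow ad libitum for 4 or 10 days; daily dose calculated from food consumption and body weight. Bled by cardiac puncture; plasma cholesterol and triglycerides by automated procedures; percent reduction versus simultaneous untreated controls, Student's t test.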

Data set [2] deals with Rattus norvegicus. The data set is described as follows: Hypolipidemic activity in Wistar rat assessed as reduction in plasma cholesterol level at 415 umol/kg/day administered through diet for 4 days. Conditions: 96 h. Type of data set: functional. The method, boiled down:
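Young male Wistar rats, 170-190 g at start, in groups of six, given compound mixed into Purina Lab Chow ad libitum for 4 or 10 days as stated. Daily dose was calculated from food consumption and body weight. Plasma was taken by cardiac puncture at the end and cholesterol measured by automated procedure. Results are % reduction versus a concurrent untreated control group, with Student's t test.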

Data set [3] concerns Rattus norvegicus. The data set is described as follows: Increase in cholesterol level in Wistar rat liver at 415 umol/kg/day administered through diet for 4 days. The format is ADME, organism-based. Conditions: in vivo, po, 96 h.
Data set [4] deals with Rattus norvegicus. The data set is described as follows: Increase in liver weight in Wistar rat at 415 umol/kg/day administered through diet for 4 days. The format is ADME, organism-based. Conditions: in vivo, po, 96 h. The method, boiled down: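 Male Wistar rats (170-190 g initial), groups of six, dosed via diet ad libitum for 4 or 10 days, daily dose from food consumption. Liver wet weight measured, expressed as g/100 g final body weight, compared with untreated controls run simultaneously.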

The subject of data set [5] is Rattus norvegicus. The data set is described as follows: Hypolipidemic activity in Wistar rat assessed as reduction in plasma triglyceride level at 591 umol/kg/day administered through diet for 4 days. Type of data set: functional. Conditions: 96 h.
Data set [6] has as its system Rattus norvegicus. The data set is described as follows: Hypolipidemic activity in Wistar rat assessed as reduction in plasma cholesterol level at 591 umol/kg/day administered through diet for 4 days. The format is functional. Particulars: 96 h. The method, boiled down: as §1
Data set [7] has as its system Rattus norvegicus. Description: Increase in cholesterol level in Wistar rat liver at 591 umol/kg/day administered through diet for 4 days. The format is ADME, organism-based. Particulars: in vivo, po, 96 h.
The test system of data set [8] is Rattus norvegicus. The data set is described as follows: Increase in liver weight in Wistar rat at 591 umol/kg/day administered through diet for 4 days. Conditions: in vivo, po, 96 h. The format is ADME, organism-based.
The subject of data set [9] is Rattus norvegicus. Description: Hypolipidemic activity in Wistar rat assessed as reduction in plasma triglyceride level at 425 umol/kg/day administered through diet for 10 days. Conditions: 240 h. The format is functional.
Data set [10] concerns Rattus norvegicus. The data set is described as follows: Hypolipidemic activity in Wistar rat assessed as reduction in plasma cholesterol level at 425 umol/kg/day administered through diet for 10 days. Type of data set: functional. Conditions: 240 h. The method, boiled down: (§2)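 Young male Wistar rats, 170-190 g initial weight, groups of six, given compound mixed thoroughly into Purina Lab Chow ad libitum for 4 or 10 days as stated. Daily dose calculated from food consumption and body weight. Bled by cardiac puncture at end of treatment; plasma cholesterol measured by automated procedure. Expressed as percent reduction versus simultaneous untreated control group; Student's t test.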

Data set [11] has as its system Rattus norvegicus. Description: Increase in cholesterol level in Wistar rat liver at 425 umol/kg/day administered through diet for 10 days. Type of data set: ADME, organism-based. Conditions: in vivo, po, 240 h.
Data set [12] relates to Rattus norvegicus. The data set is described as follows: Increase in liver weight in Wistar rat at 425 umol/kg/day administered through diet for 10 days. Type of data set: ADME, organism-based. Conditions: in vivo, po, 240 h.
Data set [13] has as its system Rattus norvegicus. The data set is described as follows: Hypolipidemic activity in Wistar rat assessed as reduction in plasma triglyceride level at 446 umol/kg/day administered through diet for 4 days. Type of data set: functional. Conditions: 96 h.
Data set [14] concerns Rattus norvegicus. The data set is described as follows: Hypolipidemic activity in Wistar rat assessed as reduction in plasma cholesterol level at 446 umol/kg/day administered through diet for 4 days. Conditions: 96 h. Type of data set: functional. In outline:
as §2

For data set [15], the system named is Rattus norvegicus. Description: Increase in cholesterol level in Wistar rat liver at 446 umol/kg/day administered through diet for 4 days. Type of data set: ADME, organism-based. Conditions: in vivo, po, 96 h.
Data set [16] relates to Rattus norvegicus. The data set is described as follows: Increase in liver weight in Wistar rat at 446 umol/kg/day administered through diet for 4 days. Type of data set: ADME, organism-based. Particulars: in vivo, po, 96 h.
The subject of data set [17] is Rattus norvegicus. The data set is described as follows: Hypolipidemic activity in Wistar rat assessed as reduction in plasma triglyceride level at 571 umol/kg/day administered through diet for 10 days. Type of data set: functional. Conditions: 240 h.
Data set [18] deals with Rattus norvegicus. The data set is described as follows: Hypolipidemic activity in Wistar rat assessed as reduction in plasma cholesterol level at 571 umol/kg/day administered through diet for 10 days. Type of data set: functional. Conditions: 240 h. In outline: as §1
The test system of data set [19] is Rattus norvegicus. Description: Increase in cholesterol level in Wistar rat liver at 571 umol/kg/day administered through diet for 10 days. Type of data set: ADME, organism-based. Particulars: in vivo, po, 240 h.
In data set [20] the test system is Rattus norvegicus. Description: Increase in liver weight in Wistar rat at 571 umol/kg/day administered through diet for 10 days. The format is ADME, organism-based. Particulars: in vivo, po, 240 h.
Data set [21] has as its system Rattus norvegicus. The data set is described as follows: Hypolipidemic activity in Wistar rat assessed as reduction in plasma triglyceride level at 640 umol/kg/day administered through diet for 10 days. Type of data set: functional. Conditions: 240 h.
The subject of data set [22] is Rattus norvegicus. The data set is described as follows: Hypolipidemic activity in Wistar rat assessed as reduction in plasma cholesterol level at 640 umol/kg/day administered through diet for 10 days. The format is functional. Particulars: 240 h. The method, boiled down:
as §1

The subject of data set [23] is Rattus norvegicus. Description: Increase in cholesterol level in Wistar rat liver at 640 umol/kg/day administered through diet for 10 days. Type of data set: ADME, organism-based. Particulars: in vivo, po, 240 h.
For data set [24], the system named is Rattus norvegicus. Description: Increase in liver weight in Wistar rat at 640 umol/kg/day administered through diet for 10 days. The format is ADME, organism-based. Particulars: in vivo, po, 240 h.

For the molecule `CCCCCCCCCCCCCCCc1ccc(C(=O)O)cc1`, the inhibition in vivo at 415 µmol/kg in [1] came to 58%; in data set [2] it was 27%. In addition, the Activity in data set [3] is on record as 13%; in [4], 4%.
For the molecule `CCCCCCCCOc1ccc(C(=O)O)cc1`, the inhibition in vivo at 591 µmol/kg in data set [5] came out at 35%; in [6] it was 8%. In addition, the results for the Activity in data set [7] and in data set [8] were 12% and 0%, respectively.
`CCCCCCCCCCCCCCCCCCCc1ccc(C(=O)O)cc1`: the inhibition in vivo at 425 µmol/kg in data set [9] stood at 2%; in [10], 8%. The Activity in data set [11] stood at 0%; in [12], 10%.
With `CCCCCCCCCCCCCCOc1ccc(OCC(=O)OC)cc1`, the inhibition in vivo at 446 µmol/kg was found to be 0% in data set [13] and 10% in data set [14]. Moreover, the Activity in [15] is reported as 0%; in data set [16], 4%.
Consider `CCCCCCCCCCCCCc1ccc(C(=O)O)cc1`, for which the inhibition in vivo at 571 µmol/kg in data set [17] was found to be 77%; in data set [18], 54%. In addition, the Activity in data set [19] is recorded as 61%; in data set [20], 25%.
In the case of `CCCCCCCCCCc1ccc(C(=O)O)cc1`, the inhibition in vivo at 640 µmol/kg in data set [21] turned out to be 63%; in data set [22], 32%. Further, the Activity is 43% in data set [23] and 18% in data set [24].

For orientation: inhibition in vivo means how much of the control response was suppressed.
